Source: PubChem BioAssay (Broad Institute)
rRNA inh HTS – inhibits bacterial ribosomal RNA function over humanized ribosomes | GFP signal change (wild-type ribosome), % (no concentration beside the values) | E. coli WT GFP vs humanized-ribosome RFP mutants, fluorescence, 24 h; active compounds read low; DMSO median 0, no signal -100 | 1.6% of 350,000 active;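 active = significant combined selectivity score with lowered wild-type GFP, culture density cut under 30%, mutant RFP and density less affected; inactive = any of these conditions unmet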
Env fusion inh – inhibitors of HIV Env-mediated cell fusion; 1.1% of 360,000 active; AID 651610; inhibition, % at 12.3 µM; HeLa-JRFL Env/CEM21 cell fusion, luciferase;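 active = mean replicate inhibition score of at least 50 and every replicate individually at or above 50; inconclusive = only one of the two criteria met; inactive = mean below 50 and not all replicates reaching 50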;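 note: 0% = plate neutral controls and 100% = maraviroc near 300 nM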
FN deposition inh – fibronectin deposition inhibition | AH1F fibroblasts, Alexa488-fibronectin deposition fluorescence, overnight | inhibition, % at 12.6 µM | 0.086% of 350,000 active;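 active = mean inhibition across replicates of 30% or more, regardless of how many single replicates reach that level; inconclusive = mean under 30% yet at least half of replicates reach 30%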;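 note: positive control wells lacked labelled fibronectin entirely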
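Schedule: 1 h cell adhesion before compound, then overnight fibronectin incubation; test system: AH1F fibroblast monolayer depositing Alexa488-labelled fibronectin into matrix; quantity: 10000 AH1F cells per well; probe or stimulus: fluorescent fibronectin at 24 nM final; signal: fluorescence, ex 485 nm, em 525 nm; evaluation: percent inhibition as loss of matrix-bound fibronectin fluorescence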
Vif imaging – inhibitors of HIV Vif; HEK293T cells, Vif self-association by quenched fluorescence, imaging, 24 h; inhibition, % at 7.49 µM; 0.35% of 340,000 active; AID 602346; in the data active = inhibition above about 50%, passing the limit was not always enough; inconclusive = no clear call, values can overlap the other calls; inactive = below about 31%
miR122 inh – inhibitors of miR-122 in Huh7 cells; Huh7 miR-122 Renilla luciferase sensor, 48 h; neutral wells = 0, positive control = 100; activation (reporter increase), % at 12.5 µM; 0.3% of 340,000 active; AID 602342;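 active = mean replicate activation score at least 90 and every replicate individually at or above 90; inconclusive = only one of the two criteria met; inactive = neither criterion met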;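 note: higher luciferase means less miR-122 activity so hits act as miR-122 inhibitors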
S100A4 MyoIIA – blocks human S100A4 binding to myosin IIA peptide; P26447; S100A4/TAMRA-MyoIIA peptide fluorescence polarization; 0.14% of 360,000 active; inhibition, % at 10.7 µM;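 active = mean inhibition of at least 70% across replicates, with every replicate also reaching that level; inconclusive = mean inhibition reaches 70% but some replicates fall short; inactive = mean inhibition below 70%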
Target sequence (P26447 whole entry, looked up): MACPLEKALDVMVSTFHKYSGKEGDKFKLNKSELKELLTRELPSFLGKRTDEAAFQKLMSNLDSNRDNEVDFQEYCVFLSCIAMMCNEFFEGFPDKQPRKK
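Test system: S100A4 monomer protein. Medium: HEPES buffer with Ca2+, pH 7.2. Reagent: fluorescent myosin IIA peptide, 5 nM. Compound dosing: single-point compound testing. Timing: 5 min between mix addition and reading. Benchmarks: DMSO neutral and TFP positive wells.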
Active calls of the source: *; u = inconclusive; x = no result given; [ ] = remark or other dose. In the library only some 2.6% were active in any assay of this set; here they are far more common.

SMILES	rRNA inh HTS	Env fusion inh	FN deposition inh	Vif imaging	miR122 inh	S100A4 MyoIIA
CCN1[C@H](C(=O)N2CCc3ccccc3C2)[C@@H](CO)[C@@H]2Cn3c(cccc3=O)[C@@H]21	0	x	x	x	0[16.7 µM]	7
CNC[C@@H]1Oc2ncc(C#Cc3ccc(F)cc3)cc2C(=O)N([C@H](C)CO)C[C@@H]1C	-1	18[16.7 µM]	15	x	5[16.7 µM]	-18
CC(C)C[C@H]1CN([C@@H](Cc2ccc(O)cc2)CN2CCC[C@@H]2CN2C(=S)NC[C@@H]2Cc2ccccc2)C(=S)N1CC1CCCCCC1	17	14	-4	15	-2	-1
CC(=O)N1CC(C)Sc2ccc(S(=O)(=O)NCc3ccc(F)cc3)cc21 (stereo unspecified)	-26*	9	-1	1	u	6
C[C@@H]1CCCCO[C@@H](CN(C)S(=O)(=O)c2ccc(F)cc2)[C@H](C)CN([C@@H](C)CO)C(=O)c2cc(NS(=O)(=O)c3ccccc3)ccc2O1	-3	-24[16.7 µM]	x	x	5[16.7 µM]	3
CCOC(=O)c1ccc(-n2[nH]c(-c3ccccc3)cc2=O)cc1	x	58*	x	-5	20	x
CN1C(=O)c2cc(NC(=O)Cc3ccccc3)ccc2OC[C@@H]2O[C@H](CC(=O)NCC3CC3)CC[C@@H]21	0	-1[16.7 µM]	-13	x	233*[16.7 µM]	-1
C[C@H](CO)N1C[C@H](C)[C@@H](CN(C)C(=O)Cc2ccccc2)OCCCC[C@H](C)Oc2ccc(NS(=O)(=O)c3ccc(F)cc3)cc2C1=O	3	-26[16.7 µM]	x	x	0[16.7 µM]	x
CO[C@@H]1CN(C)C(=O)c2ccc(NC(=O)Nc3ccc(Cl)cc3)cc2OC[C@H](C)N(C(=O)Nc2c(C)noc2C)C[C@H]1C	-2	x	0	x	x	-19
Cc1c(C(=O)Oc2ccc(Cl)cc2)n(C)oc1=O	13	-3	3	3	x	-5
N#CC(C#N)=C(Nc1ccc(F)cc1)SCc1cccc(F)c1	x	61*	5	-24	x	x
C=CCn1c(SCC(=O)NC23CC4CC(CC(C4)C2)C3)nc2cc(C(=O)O)ccc2c1=O	-23*	-5	0	-1	-4	-56
CCOC(=O)COc1cc(-n2c(=S)[nH]c3ccccc3c2=O)c(Cl)cc1Cl	-23*	7	10	1	x	-1
C[C@@H]1CN([C@@H](C)CO)C(=O)c2cccc(NC(=O)C3CCCCC3)c2O[C@H]1CN(C)Cc1ccccc1	-5	63*[16.7 µM]	x	x	3[16.7 µM]	-5
COc1ccc(CN(C)C[C@H]2OCCCC[C@H](C)Oc3ccc(NC(=O)c4ccccc4)cc3C(=O)N([C@H](C)CO)C[C@H]2C)cc1	-1	-3[16.7 µM]	x	x	-8[16.7 µM]	6
COc1ccc(CCNC(=O)C2CCN(Cc3nc(-c4ccccc4F)oc3C)CC2)cc1OC	x	-48	34*	1	-7	x
CC(NC(=S)Nc1ccc([N+](=O)[O-])cc1)c1ccncc1 (stereo unspecified)	-27*	-1	0	-11	x	2
CC1(C)CC(=O)C(C2C3=C(CC(C)(C)CC3=O)Oc3ccc4ccccc4c32)C(=O)C1 (stereo unspecified)	8	-13	9	2	x	-1
CCOC(=O)Cc1csc(NC(=O)c2ccc(C)cc2)n1	-13	1	2	-4	x	-1
C[C@@H]1CCCCO[C@H](CN(C)C(=O)NC2CCCCC2)[C@H](C)CN([C@@H](C)CO)C(=O)c2cc(NC(=O)c3ccccc3)ccc2O1	-7	34[16.7 µM]	2	x	-4[16.7 µM]	x
O=C(CCCCCn1c(=S)[nH]c2ccc(N3CCOCC3)cc2c1=O)NCc1ccc(Cl)cc1	-24*	0	-6	-4	-6	14
O=C(C[C@H]1C=C[C@H](NC(=O)c2ccc(F)cc2)[C@@H](CO)O1)NCCc1ccccc1	-3	-25[16.7 µM]	-5	x	x	9
C[C@H](CO)N1C[C@H](C)[C@H](CN(C)S(=O)(=O)c2ccccc2)Oc2ccc(NC(=O)Nc3ccccc3)cc2CC1=O	4	80*[16.7 µM]	x	x	-2[16.7 µM]	1
CC(C)C(NS(=O)(=O)c1ccc2c(c1)C(C)(C)C(=O)N2C)C(=O)NCc1ccccc1Cl (stereo unspecified)	-10	62*	-5	2	-6	-1
S=C(NCC1CCCO1)Nc1ccc(Cl)cc1Cl (stereo unspecified)	x	10	30*	-7	27	x
SMILES	rRNA inh HTS	Env fusion inh	FN deposition inh	Vif imaging	miR122 inh	S100A4 MyoIIA
COc1ccc2c3c([nH]c2c1)[C@@H](CO)N(C(=O)Cc1ccccc1)CC31CCN(C(=O)Cc2ccccc2)CC1	1	x	x	x	x	x
C[C@H]1CCCCO[C@@H](CN(C)Cc2ccccc2)[C@@H](C)CN([C@@H](C)CO)C(=O)c2cc(NC(=O)Nc3ccc4c(c3)OCO4)ccc2O1	-1	57*[16.7 µM]	-6	x	-6[16.7 µM]	70
C(=N\Nc1nncc2ccccc12)/c1ccccn1	-16	84*	6	u	9	-3
Cc1ccc(S(=O)(=O)N(C)C[C@@H]2Oc3ccc(NS(=O)(=O)c4ccc(F)cc4)cc3C(=O)N([C@H](C)CO)C[C@H]2C)cc1	-1	-4[16.7 µM]	x	x	3[16.7 µM]	x
Cc1ccc(S(=O)(=O)Nc2ccc3c(c2)CC(=O)N([C@H](C)CO)C[C@@H](C)[C@@H](CN(C)S(=O)(=O)c2ccccc2)O3)cc1	-2	18[16.7 µM]	3	x	1[16.7 µM]	x
N#Cc1ccc(NC(=O)Nc2cccc(C#N)c2)cc1	-30	46	-1	1	x	-8
CC1(C(=O)NS(=O)(=O)c2ccc3c(c2)CCO3)CCN1C(=O)Cc1ccc(-c2ccccc2)cc1 (stereo unspecified)	-6	11	-1	0	1	2
COc1ccc(-c2nnc(Nc3nc4c(OC)cccc4s3)o2)cc1	x	72*	x	0	17	x
CCN(C[C@H]1N[C@@](C)(C(=O)OC)[C@H]2C(=O)N(Cc3ccccc3)C(=O)[C@@H]12)C(=O)Nc1ccc(Cl)cc1	8	64*	8	10	x	13
CC(C)CC#Cc1ccc2c(c1)O[C@@H](CN(C)Cc1ccccn1)[C@H](C)CN([C@@H](C)CO)S2(=O)=O	-11	4[16.7 µM]	6	x	7[16.7 µM]	-6
CN(C[C@@H](CC1CCCCC1)N(C[C@H](Cc1ccccc1)N(CCc1ccccc1)N=O)N=O)N=O	5	84*	-11	-3	x	8
O=c1oc2ccccc2c(NCc2ccc(Cl)cc2)c1[N+](=O)[O-]	-39*	-4	5	-5	1	2
O=C(C[C@@H]1C[C@H]2c3cc(NC(=O)Nc4ccc(C(F)(F)F)cc4)ccc3O[C@H]2[C@@H](CO)O1)NCCc1ccccc1	-2	21[16.7 µM]	-20	x	-1[16.7 µM]	-4
CCN(CC)S(=O)(=O)c1ccc(NS(=O)(=O)c2ccc(C)c(C)c2)cc1	x	-87	4	-5	183*	x
CCOc1ccc(N2C(=O)CC(Sc3nc(O)c(CC)c(=O)[nH]3)C2=O)cc1 (stereo unspecified)	-39*	6	4	-3	1	-5
